Experimental data pooled from the literature.
Lines come from different studies, so protocols differ.
Target: Casein kinase II subunit alpha (CSNK2A1, Homo sapiens, UniProt P68400)

SMILES	assay	setting	endpoint	value
Cn1c2c(c3ccc(Cl)c(Cl)c31)C(C#N)C1(CCOCC1)NC2=O (stereo not shown)	thermal stability, DSF	10 µM	ΔTm	2.1 °C
Cc1sc(C(=O)NC2COC2)cc1-n1cc(NC(=O)Nc2c(F)cccc2Cl)cn1	enzyme activity, inhibitor	10 µM	remaining activity	97%
Nc1nc(Nc2ccccc2)sc1C(=O)c1c(F)cccc1F	enzyme activity, inhibitor	10 µM	remaining activity	111%
FC(F)(F)c1ccc2c(c1)nc(-c1cccnc1)n2C1CC1	cell-free assay, competition with immobilised ligand	1 µM	remaining binding	100%
CC(C)(C)C(=O)c1sc(NC2CCCCC2)nc1N	enzyme activity, inhibitor	10 µM	remaining activity	118%
Cn1c(=O)n(-c2ccc(C(C)(C)C#N)cc2)c2c3cc(-c4cnc5ccccc5c4)ccc3ncc21	enzyme activity, inhibitor	10 µM	remaining activity	79%
COc1cc2ncnc(Nc3ccc(Oc4ccccc4)cc3C)c2cc1OC	enzyme activity, inhibitor	1 µM	inhibition	11%
COc1cc(Cl)c(C(=O)N[C@@H](CN[C@H]2CC[C@@H](N)CC2)Cc2ccc(C#N)cc2)cc1-c1ccc(CN[C@H](C)c2ccc(C)cc2)o1	enzyme activity, inhibitor	1 µM	remaining activity	104%
CC(C)(O)[C@H]1CC[C@H](Nc2ccc3ncc(-c4cccc(C(F)(F)F)c4)n3n2)CC1	enzyme activity, inhibitor	1 µM	remaining activity	61%
Cc1ccc(NC(=O)c2ccc(C)c(C(F)(F)F)c2)cc1C#Cc1nn(C2CCC(O)CC2)c2ncnc(N)c12 (stereo not shown)	cell-free assay, inhibitor	10 µM	remaining signal	105%
CC(C)(C)c1nc2c(s1)c1nc(N)ncc1c1ccc(NS(=O)(=O)c3c(F)cccc3F)c(F)c12	enzyme activity, inhibitor, radiometric	1 µM	remaining activity	88%
Cc1ccc(Nc2nccc(N(C)c3ccc4c(C)n(C)nc4c3)n2)cc1S(N)(=O)=O	enzyme activity, inhibitor	0.3 µM	inhibition	-9%
O=C(N1CCS(=O)(=O)CC1)N1C[C@H](c2ccc(OC(F)(F)F)cc2)C[C@H](c2nc(C3CC3)no2)C1	cell-free assay, competition with immobilised ligand	1 µM	remaining binding	100%
Cn1c2c(c3ccccc31)C(C#N)C(C)(C)NC2=O (stereo not shown)	thermal stability, DSF	10 µM	ΔTm	0.8 °C
COc1cc(Nc2cnc(C#N)c(O[C@H](C)CN(C)C)n2)ncc1-c1cnn(C)c1	enzyme activity, inhibitor, radiometric	10 µM	remaining activity	87%
CCCOc1ccc(OC)c(F)c1C(=O)c1ccc(C(=O)N[C@@H]2CNC[C@H]2NC(=O)c2ccc3[nH]ncc3c2)cc1	enzyme activity, inhibitor	10 µM	remaining activity	108%

SMILES	assay	setting	endpoint	value
N#CCCc1ccc2c(c1)-c1[nH]c3ccc([N+](=O)[O-])cc3c1CC(=O)N2	cell-free assay	0.5 µM	remaining signal	91.2%
CN1CCC2(CC1)NC(=O)c1c(c3ccc(Cl)c(Cl)c3n1C)C2C#N (racemic)	thermal stability, DSF	10 µM	ΔTm	2.5 °C
O=C(Nc1cnc(Oc2ccc(F)cc2)nc1)N1CCc2ncccc2[C@@H]1c1ccc(F)cc1	cell-free assay, competition with immobilised ligand	1 µM	remaining binding	93%
Cc1ccc(C(=O)NCc2ccsc2)cc1C#Cc1cn(C(C)C)c2ncnc(N)c12	enzyme activity, inhibitor	1 µM	activity vs control	94%
CCN(CC)CCNC(=O)c1c(C)[nH]c(/C=C2\C(=O)Nc3ccc(F)cc32)c1C	enzyme activity, inhibitor	10 µM	inhibition	22%
O=C(Nc1ccc(Oc2ccc(F)cc2)cc1)N1CCc2ncccc2[C@H]1c1ccc(F)cc1	cell-free assay, competition with immobilised ligand	1 µM	remaining binding	99%
CNC(=O)c1cc(Oc2ccc(NC(=O)Nc3ccc(Cl)c(C(F)(F)F)c3)cc2)ccn1	cell-free assay	0.5 µM	remaining signal	108%
CN(C)C(=O)Cn1cc(-c2nc([C@@](C)(c3ccc(-c4cnc(N)nc4)cc3)C3CC3)no2)cn1	cell-free assay, competition with immobilised ligand	1 µM	remaining binding	88%
Cn1c2c(Cl)c(Cl)ccc2c2cc[nH]c(=O)c21	thermal stability, DSF	10 µM	ΔTm	1.3 °C
COc1cccc(CNC(=O)c2nc3scc(COCc4ccc(C(=O)O)cc4)c3c(=O)[nH]2)c1	cell-free assay, competition with immobilised ligand	1 µM	remaining binding	90.7%
Cn1c2c(Cl)c(Cl)ccc2c2cc(N)[nH]c(=O)c21	thermal stability, DSF	10 µM	ΔTm	2.8 °C
C[C@@H]1CN(c2cc(-c3nn(C)c4ccc(OC5(C)CC5)cc34)ncn2)C[C@H](C)O1	cell-free assay, competition with immobilised ligand	1 µM	remaining binding	76%
Nc1ncnc2occ(-c3ccc(NC(=O)Nc4cc(C(F)(F)F)ccc4F)cc3)c12	enzyme activity, inhibitor	20 µM	remaining activity	63%
NS(=O)(=O)c1cc(NC(=O)Cc2ccccc2)ccc1Oc1cccc(Cl)c1	cell-free assay, competition with immobilised ligand	1 µM	remaining binding	96%
C[S+]([O-])c1ccc(-c2nc(-c3ccncc3)c(-c3ccc(F)cc3)[nH]2)cc1 (stereo not shown)	cell-free assay	0.5 µM	remaining signal	86.2%
